Test results taken from ChEMBL document CHEMBL1649235, “The proteasome inhibitor epoxomicin has potent Plasmodium falciparum gametocytocidal activity” (Antimicrob Agents Chemother, 2009).
Values belong to the molecule of their own block, whether it stands above or below them. Active and inactive are the calls of the source. The calls are words filed in the database; no cut-off is given here.

Legend:
Plasmodium falciparum [1] = test: Antimicrobial activity against Plasmodium falciparum 3D7 assessed as stage 4 gametocytes per 1000 RBCs at 100 uM after 2 days by Giemsa staining relative to control; assay type: functional
Summary of the method: (§1)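 3D7 cultures holding asexual parasites and gametocytes, gametocytogenesis induced per Ifediba and Vanderberg. Inhibitor at 100 µM or DMSO carrier for 24 h in a sealed chamber (90% N2, 5% CO2, 5% O2) at 37°C. Fed daily with RPMI 1640, hypoxanthine (10 mg liter−1) and 10% human serum. Gametocytes per 1,000 RBCs counted and staged on Giemsa smears 2 days after treatment.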

Plasmodium falciparum [2] = test: Antimicrobial activity against Plasmodium falciparum 3D7 assessed as stage 4 gametocyte per 1000 RBCs at 100 uM after 5 days by Giemsa staining relative to control; assay type: functional
Summary of the method: (§2)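 Gametocyte cultures of strain 3D7, 8 days after setup, exposed 24 h to inhibitor at 100 µM or an equal amount of DMSO. Kept at 37°C under 90% N2/5% CO2/5% O2 and fed daily with RPMI 1640, hypoxanthine and 10% human serum. Gametocytes per 1,000 RBCs scored by stage (II–V) on Giemsa-stained smears.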

Plasmodium falciparum [3] = test: Antimicrobial activity against Plasmodium falciparum 3D7 assessed as stage 3 gametocyte per 1000 RBCs at 100 uM after 5 days by Giemsa staining relative to control; assay type: functional; summary of the method: as §2
Plasmodium falciparum [4] = test: Antimicrobial activity against Plasmodium falciparum 3D7 assessed as stage 2 gametocytes per 1000 RBCs at 100 uM after 2 days by Giemsa staining relative to control; assay type: functional; summary of the method: as §1
Plasmodium falciparum [5] = test: Antimicrobial activity against Plasmodium falciparum 3D7 assessed as stage 3 gametocytes per 1000 RBCs at 100 uM after 2 days by Giemsa staining relative to control; assay type: functional; summary of the method: as §1
Plasmodium falciparum [6] = test: Antimicrobial activity against asexual stage of Plasmodium falciparum 3D7 assessed as reduction in parasite count at 100 uM after 24 hrs by Giemsa staining; assay type: functional, organism-based
Summary of the method: (§3)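 3D7 cultures containing asexual stages and gametocytes incubated 24 h with inhibitor at 100 µM or DMSO carrier, at 37°C in a sealed chamber (90% N2, 5% CO2, 5% O2), fed with RPMI 1640, hypoxanthine and 10% human serum. Asexual parasites and gametocytes assessed on Giemsa-stained smears.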

Plasmodium falciparum [7] = test: Antimicrobial activity against Plasmodium falciparum 3D7 assessed as stage 5 gametocyte per 1000 RBCs at 100 uM after 5 days by Giemsa staining relative to control; assay type: functional; summary of the method: as §2
Plasmodium falciparum [8] = test: Antimicrobial activity against asexual stage of Plasmodium falciparum 3D7 assessed as reduction in parasite count at 1uM after 24 hrs by Giemsa staining; assay type: functional; parameters: scale not given: the % may be the effect or the level left
Summary of the method: (§4)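 Mixed asexual/gametocyte 3D7 cultures (mainly stage II–III gametocytes) exposed 24 h to serial dilutions (10 nM to 1 µM) or DMSO carrier at 37°C under low-oxygen gas. Asexual parasites and gametocytes counted on Giemsa smears and expressed as percent of DMSO control. IC50 calculated from the 24-h time point.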

Plasmodium falciparum [9] = test: Antimicrobial activity against gametocyte stage of Plasmodium falciparum 3D7 assessed as reduction in parasite count at 100 nM after 24 hrs by Giemsa staining; assay type: functional; parameters: scale not given: the % may be the effect or the level left; summary of the method: as §4
[10] = Cytotoxicity against human A549 cells assessed as viable cells at 1 uM by MTS assay in presence of 10% fetal calf serum; assay type: cell-based; settings: read-out: Activity
Summary of the method: (§5)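 NIH-3T3 mouse fibroblasts or A549 human lung epithelial cells (1 × 104 to 5 × 10^4 per well) in DMEM with 10% FCS. Viability read by MTS tetrazolium reduction as absorbance.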

Plasmodium falciparum [11] = test: Antimicrobial activity against asexual stage of Plasmodium falciparum 3D7 assessed as reduction in parasite count at 100 nM after 24 hrs by Giemsa staining; assay type: functional; parameters: scale not given: the % may be the effect or the level left; summary of the method: as §4
Plasmodium falciparum [12] = test: Antimicrobial activity against asexual stage of Plasmodium falciparum 3D7 after 24 hrs; assay type: functional, organism-based; settings: 3D7, 24 h; summary of the method: as §4
Plasmodium falciparum [13] = test: Antimicrobial activity against gametocyte stage of Plasmodium falciparum 3D7 assessed as reduction in parasite count at 1 uM after 24 hrs by Giemsa staining; assay type: functional; parameters: scale not given: the % may be the effect or the level left; summary of the method: as §4
Plasmodium falciparum [14] = test: Antimicrobial activity against gametocyte stage of Plasmodium falciparum 3D7 after 24 hrs; assay type: functional, organism-based; settings: 3D7, 24 h; summary of the method: as §4
[15] = Cytotoxicity against mouse 3T3 cells assessed as viable cells at 1 uM by MTS assay in presence of 10% fetal calf serum; assay type: cell-based; settings: 3T3 cells (NIH3T3), read-out: Activity; summary of the method: as §5
Plasmodium falciparum [16] = test: Antimicrobial activity against Plasmodium falciparum 3D7 assessed as gametocytes per 1000 RBCs at 100 uM after 2 days by Giemsa staining relative to control; assay type: functional; summary of the method: as §1
Plasmodium falciparum [17] = test: Antimicrobial activity against gametocyte stage of Plasmodium falciparum 3D7 at 100 uM after 24 hrs by Giemsa staining; assay type: functional, organism-based; summary of the method: as §3
Plasmodium falciparum [18] = test: Antimicrobial activity against asexual stage of Plasmodium falciparum 3D7 at 100 uM after 24 hrs by Giemsa staining; assay type: functional, organism-based; summary of the method: as §3

SMILES: CCOC(=O)[C@H]1O[C@@H]1C(=O)N[C@@H](CC(C)C)C(=O)NCCC(C)C [ALOXISTATIN]
- Activity (Plasmodium falciparum [1]): 10%
- Activity (Plasmodium falciparum [2]): 68%
- Activity (Plasmodium falciparum [3]): 22%
- Activity (Plasmodium falciparum [4]): 72%
- Activity (Plasmodium falciparum [5]): 18%
- Activity (Plasmodium falciparum [6]): Active
- Activity (Plasmodium falciparum [7]): 10%

- IC50 (Plasmodium falciparum [12]): 41 nM
- IC50 (Plasmodium falciparum [14]): 54 nM
SMILES: CC[C@H](C)[C@H](NC(=O)[C@H]([C@@H](C)CC)N(C)C(C)=O)C(=O)N[C@H](C(=O)N[C@@H](CC(C)C)C(=O)[C@@]1(C)CO1)[C@@H](C)O [EPOXOMYCIN]
- Activity (Plasmodium falciparum [8]): 86%
- Activity (Plasmodium falciparum [9]): 77%
- viability at 1 µM [10]: 80%
- Activity (Plasmodium falciparum [11]): 86%
- Activity (Plasmodium falciparum [13]): 77%
- viability at 1 µM [15]: 80%

SMILES: Cc1ccc(S(=O)(=O)N[C@@H](Cc2ccccc2)C(=O)CCl)cc1 [TPCK]
- Activity (Plasmodium falciparum [16]): 21%
- Activity (Plasmodium falciparum [17]): inactive
- Activity (Plasmodium falciparum [18]): inactive
